This note sets out measurements from ChEMBL document CHEMBL1137004, “Discovery of novel motilin antagonists: Conversion of tetrapeptide leads to orally available peptidomimetics” (Bioorg Med Chem Lett, 2009).

Activity calls are given as the source filed them. The calls are words filed in the database; no cut-off is given here. Where a SMILES comes first, the peptide text is derived from it.

The nature of data set [1]: Metabolic stability in rat liver S9 fraction assessed as compound remaining after 30 mins. It counts as ADME, subcellular. Particulars: read-out: Stability. Summed up: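 Compound incubated with rat liver S-9 for 30 min at 37 °C. Stability is expressed as residual % of compound.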
Data set [2] relates to Canis familiaris. Nature of the data set: Suppression of MTL receptor-mediated motilin-induced colonic motility in conscious dog 5 mg/kg administered 30 mins before motilin challenge. The format is functional, organism-based. On the set-up: dose 5 mg/kg. The following applies: Canis lupus familiaris.
Data set [3] has as its target T1, Motilin receptor (Oryctolagus cuniculus, UniProt A5A4K8). Nature of the data set: Antagonist activity at MTL receptor in rabbit duodenum homogenate. The format is functional, tissue-based. The following applies: read-out: pA2 (converted).
The nature of data set [4]: Apparent permeability across human Caco-2 cells at pH 6.8. The format is ADME, cell-based. The following applies: Caco-2, pH 6.8. Background: Caco-2 monolayers are a common model of the intestinal barrier.
Data set [5] can be described thus: Oral bioavailability in rat at 10 mg/kg. The format is ADME, organism-based. The following applies: in vivo.
Data set [6] deals with Canis familiaris. Nature of the data set: Suppression of MTL receptor-mediated motilin-induced gastric motility in conscious dog 5 mg/kg administered 30 mins before motilin challenge. It counts as functional, organism-based. On the set-up: dose 5 mg/kg. Particulars: Canis lupus familiaris; Stomach.
The target in data set [7] is T1, Motilin receptor. Nature of the data set: Displacement of [125I]motilin from MTL receptor in rabbit duodenum homogenate. Summed up:
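Tissue homogenate incubated at 25 °C with 25 pM [¹²⁵I]motilin for 120 min. Stopped with ice-cold buffer, then bound and free ligand separated by centrifugation at 1500g for 5 min. Pellet washed with ice-cold buffer and counted by gamma counter. IC₅₀ is the concentration displacing 50% of ¹²⁵I-motilin binding.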
For orientation: In a radioligand displacement assay an active substance lowers the binding of a labelled ligand.

The Papp is a coefficient for how fast a substance crosses the barrier. In general, bioavailability refers to the share of a dose that reaches the circulation, judged against a reference dose that is usually intravenous. Low readings indicate poor availability, high ones good availability. The IC50 is the concentration needed to halve the response being measured. A higher IC50 goes with weaker potency in that assay.

T1 sequence (A5A4K8 whole entry): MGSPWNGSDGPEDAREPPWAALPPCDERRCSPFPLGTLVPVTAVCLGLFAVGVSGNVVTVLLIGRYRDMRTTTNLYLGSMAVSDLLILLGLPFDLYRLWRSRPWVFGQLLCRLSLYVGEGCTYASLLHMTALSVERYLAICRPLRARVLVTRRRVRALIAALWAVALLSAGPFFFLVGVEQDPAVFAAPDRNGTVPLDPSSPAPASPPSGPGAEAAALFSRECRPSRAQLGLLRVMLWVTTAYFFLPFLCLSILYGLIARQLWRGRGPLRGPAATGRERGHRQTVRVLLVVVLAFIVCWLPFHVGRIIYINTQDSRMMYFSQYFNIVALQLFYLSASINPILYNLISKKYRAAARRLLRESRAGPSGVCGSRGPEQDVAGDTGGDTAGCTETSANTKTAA

Consider `CC(C)[C@@H](C(=O)N[C@H](C)Cc1ccc(O)c(C(C)(C)C)c1)N(C)C(=O)[C@@H](N)Cc1ccccc1`, for which the remaining at 0.5 h in data set [1] stood at 100%. The result with Canis familiaris [2] and in the data set on Canis familiaris [6] was Active. Moreover, the Kb at Motilin receptor [3] was 3.98 nM. Besides, the Papp in data set [4] was 12.1 ×10⁻⁶ cm/s. Moreover, the bioavailability in data set [5] is 65%. The same compound registered an IC50 on Motilin receptor [7] of 1.9 nM.

`CC(C)(C)c1cc(C[C@@H]2NC(=O)[C@@H](NC(=O)[C@@H](N)Cc3ccccc3)CCCCCC(=O)CCNC2=O)ccc1O`: the Kb at Motilin receptor [3] was 39.8 nM. For the same compound, the IC50 on Motilin receptor [7] turned out to be 12 nM.

As for `C[C@H](NC(=O)[C@@H](N)Cc1ccccc1)C(=O)N[C@@H](Cc1ccc(O)c(C(C)(C)C)c1)C(N)=O` (HELM PEPTIDE1{F.A.[CC(C)(C)c1cc(C[C@H](N[*:1])C(=O)[*:2])ccc1O].[am]}$$$$V2.0), the Kb on Motilin receptor [3] is over 1000 nM. For the same compound, the IC50 at Motilin receptor [7] came out at 185 nM.

On to `CC(C)(C)c1cc(C[C@H](NC(=O)[C@H](Cc2ccccc2)NC(=O)[C@@H](N)Cc2ccccc2)C(N)=O)ccc1O` (HELM PEPTIDE1{F.F.[CC(C)(C)c1cc(C[C@H](N[*:1])C(=O)[*:2])ccc1O].[am]}$$$$V2.0), for which the Kb at Motilin receptor [3] is 63.1 nM. Further, on Motilin receptor [7], the IC50 was 6 nM.

As for `CC(C)C[C@H](NC(=O)[C@@H](N)Cc1ccccc1)C(=O)N[C@@H](Cc1ccc(O)c(C(C)(C)C)c1)C(N)=O` (HELM PEPTIDE1{F.L.[CC(C)(C)c1cc(C[C@H](N[*:1])C(=O)[*:2])ccc1O].[am]}$$$$V2.0), the Kb at Motilin receptor [3] was 50.1 nM. The compound further gave an IC50 at Motilin receptor [7] of 27 nM.

Consider `CC(C)[C@H](NC(=O)[C@@H](N)Cc1ccccc1)C(=O)N[C@@H](Cc1ccc(O)c(C(C)(C)C)c1)C(N)=O` (HELM PEPTIDE1{F.V.[CC(C)(C)c1cc(C[C@H](N[*:1])C(=O)[*:2])ccc1O].[am]}$$$$V2.0), for which the Kb on Motilin receptor [3] was 126 nM. On Motilin receptor [7], the IC50 worked out at 46 nM.

`CC(C)[C@H](NC(=O)[C@@H](N)Cc1ccccc1)C(=O)N(C)[C@@H](Cc1ccc(O)c(C(C)(C)C)c1)C(N)=O` (HELM PEPTIDE1{F.V.[CN([C@@H](Cc1ccc(O)c(C(C)(C)C)c1)C(=O)[*:2])[*:1]].[am]}$$$$V2.0): the remaining at 0.5 h in data set [1] worked out at 7%. For the same compound, on Motilin receptor [3], the Kb was 63.1 nM. For the same compound, the concentration for half-maximal inhibition (IC50) at Motilin receptor [7] came to 24 nM.

For the compound `CC(C)(C)c1cc(C[C@H](NC(=O)[C@@H](NC(=O)[C@@H](N)Cc2ccccc2)c2ccccc2)C(N)=O)ccc1O` (HELM PEPTIDE1{F.[Phg].[CC(C)(C)c1cc(C[C@H](N[*:1])C(=O)[*:2])ccc1O].[am]}$$$$V2.0), at Motilin receptor [3], the Kb was 15.8 nM. The concentration for half-maximal inhibition (IC50) on Motilin receptor [7] turned out to be 12 nM.

With `CC(C)[C@@H](C(=O)N[C@@H](Cc1ccc(O)c(C(C)(C)C)c1)C(N)=O)N(C)C(=O)[C@@H](N)Cc1ccccc1` (HELM PEPTIDE1{F.[meV].[CC(C)(C)c1cc(C[C@H](N[*:1])C(=O)[*:2])ccc1O].[am]}$$$$V2.0), the remaining at 0.5 h in data set [1] came out at 69%. Also, the Kb at Motilin receptor [3] is 12.6 nM. In data set [5], the bioavailability worked out at 6%. This compound registered an IC50 at Motilin receptor [7] of 1.1 nM.

Turning to `CC(C)[C@@H](C(=O)N(C)[C@@H](Cc1ccc(O)c(C(C)(C)C)c1)C(N)=O)N(C)C(=O)[C@@H](N)Cc1ccccc1` (HELM PEPTIDE1{F.[meV].[CN([C@@H](Cc1ccc(O)c(C(C)(C)C)c1)C(=O)[*:2])[*:1]].[am]}$$$$V2.0), in data set [1], the remaining at 0.5 h came to 80%. Moreover, the result with Canis familiaris [2] and in the data set with Canis familiaris [6] was Active. Further, the Kb on Motilin receptor [3] is 2.51 nM. Also, the Papp in data set [4] was 2.31 ×10⁻⁶ cm/s. Further, the bioavailability in data set [5] was found to be 30%. Moreover, at Motilin receptor [7], the IC50 stood at 4.3 nM.
